Results reported in PMC4738094 (Bioorganic & medicinal chemistry, 2015).
Entries after “also recorded” stand apart in the source; their conditions may differ.

test system: Neuro-2A neuroblastoma cells; experiment: MTT cell viability assay under Aβ-induced cytotoxicity; assay type: cell-based, Murine; details: Neuro-2A cells exposed to Aβ
In short: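 Neuro-2A cells grown in DMEM with 10% FBS and penicillin-streptomycin at 37°C, 5% CO2. Cells briefly trypsinised, seeded at 2,000–4,000 cells/mL, and rested 6 h. Aβ25–35 (from 833 µM solution), test compound (from 250 µM solution) and MTT were added together for 6 h. Extraction buffer (acetic acid/SDS in DMF/water, pH 4.7) was then added, with 6 h shaking in the dark at 37°C. A570 was expressed relative to an Aβ-free control.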

Q: With `O=C(/C=C/c1ccc(O)c(O)c1)c1cccc(O)c1` [Compound 8, (E)-3-(3,4-dihydroxyphenyl)-1-(3-hydroxyphenyl)prop-2-en-1-one] as the compound, how does the “protection of cells against Aβ/ROS-induced stress (in words)” value (“protection of cells” below) read?
A: Its value is “only modest protection”.

Q: Which “protection of cells” value does the source give for `O=C(/C=C/c1ccc(O)c(O)c1)c1ccc(O)cc1` [Compound 9, (E)-3-(3,4-dihydroxyphenyl)-1-(4-hydroxyphenyl)prop-2-en-1-one] here?
A: The value was “increased cell viability at a modest but noticeable level”.

Q: Which “protection of cells” value does the source give for `O=C(/C=C/c1cccc(O)c1)c1ccc(O)cc1O` [Compound 10, (E)-1-(2,4-dihydroxyphenyl)-3-(3-hydroxyphenyl)prop-2-en-1-one] here?
A: Its value is “poor rescue compound”.

Q: For `O=C(/C=C/c1ccc(O)c(O)c1)c1c(O)cccc1O` [Compound 11, (E)-1-(2,6-dihydroxyphenyl)-3-(3,4-dihydroxyphenyl)prop-2-en-1-one], which “protection of cells” value is on record?
A: Its value is “increased cell viability at a modest but noticeable level”.

Q: For `O=C(/C=C/c1ccc(O)c(O)c1)c1cc(O)ccc1O` [Compound 12, (E)-1-(2,5-dihydroxyphenyl)-3-(3,4-dihydroxyphenyl)prop-2-en-1-one], which “protection of cells” value is on record?
A: The value was “good rescue properties; also recorded: increased cell viability at a modest but noticeable level”.

Q: For `O=C(/C=C/c1ccc(O)c(O)c1)c1ccc(O)c(O)c1` [Compound 13, (E)-1,3-bis(3,4-dihydroxyphenyl)prop-2-en-1-one], which “protection of cells” value is on record?
A: Its value is “increased cell viability at a modest but noticeable level”.

Q: For `O=C(/C=C/c1ccc(O)c(O)c1)c1cc(O)cc(O)c1` [Compound 14, (E)-3-(3,4-dihydroxyphenyl)-1-(3,5-dihydroxyphenyl)prop-2-en-1-one], which “protection of cells” value is on record?
A: The value was “increased cell viability at a modest but noticeable level”.

Q: Which “protection of cells” value does the source give for `O=C(/C=C/c1ccc(O)c(O)c1)c1ccc(O)cc1O` [Compound 15, (E)-1-(2,4-dihydroxyphenyl)-3-(3,4-dihydroxyphenyl)prop-2-en-1-one] here?
A: Its value is “best level of protection”.

Q: Which “protection of cells” value does the source give for `O=C(/C=C/c1cccc(O)c1O)c1ccc(O)c(O)c1` [Compound 16, (E)-3-(2,3-dihydroxyphenyl)-1-(3,4-dihydroxyphenyl)prop-2-en-1-one] here?
A: Its value is “increased cell viability at a modest but noticeable level”.

Q: Which “protection of cells” value does the source give for `O=C(/C=C/c1cc(O)ccc1O)c1ccc(O)c(O)c1` [Compound 17, (E)-3-(2,5-dihydroxyphenyl)-1-(3,4-dihydroxyphenyl)prop-2-en-1-one] here?
A: The value was “best level of protection”.

Q: With `O=C(/C=C/c1ccc(O)c(O)c1)c1ccc(O)c(O)c1O` [Compound 18, (E)-3-(3,4-dihydroxyphenyl)-1-(2,3,4-trihydroxyphenyl)prop-2-en-1-one] as the compound, how does the “protection of cells” value read?
A: The value was “best level of protection”.

Q: With `O=C(/C=C/c1ccc(O)c(O)c1O)c1ccc(O)c(O)c1` [Compound 19, (E)-1-(3,4-dihydroxyphenyl)-3-(2,3,4-trihydroxyphenyl)prop-2-en-1-one] as the compound, how does the “protection of cells” value read?
A: Its value is “increased cell viability at a modest but noticeable level”.

Q: For `O=C(/C=C/c1ccc(O)c(O)c1O)c1ccc(O)c(O)c1O` [Compound 20, (E)-1,3-bis(2,3,4-trihydroxyphenyl)prop-2-en-1-one], which “protection of cells” value is on record?
A: The value was “best level of protection”.

test system: XO; experiment: not given; details: read-out: IC50 (XO inhibition); ref [6]; cited from earlier work

Q: With `Oc1ncnc2[nH]ncc12` [Allopurinol] as the compound, how does the IC50 read?
A: The IC50 was 0.2 to 50 µM.

same assay, conditions: ref [16]; cited from earlier work

Q: Which “potency (XO inhibition)” value does the source give for `Cc1nc(-c2ccc(OCC(C)C)c(C#N)c2)sc1C(=O)O` [febuxostat] here?
A: The value was “subnanomolar range”.

test system: not given; experiment: not given; details: ref [74]; cited from earlier work

Q: Which standard reduction potential does the source give for `Oc1ccccc1O` [catechol] here?
A: Its standard reduction potential is 530 mV.

Q: With `Oc1ccc(O)cc1` [hydroquinone] as the compound, how does the standard reduction potential read?
A: Its standard reduction potential is 459 mV.

Q: With `Oc1cccc(O)c1` [resorcinol] as the compound, how does the standard reduction potential read?
A: The standard reduction potential was 720 mV.
